Assay [1] addresses T1, TLR7 (Homo sapiens, UniProt Q9NYK1).
T1 sequence (Q9NYK1 27-1049): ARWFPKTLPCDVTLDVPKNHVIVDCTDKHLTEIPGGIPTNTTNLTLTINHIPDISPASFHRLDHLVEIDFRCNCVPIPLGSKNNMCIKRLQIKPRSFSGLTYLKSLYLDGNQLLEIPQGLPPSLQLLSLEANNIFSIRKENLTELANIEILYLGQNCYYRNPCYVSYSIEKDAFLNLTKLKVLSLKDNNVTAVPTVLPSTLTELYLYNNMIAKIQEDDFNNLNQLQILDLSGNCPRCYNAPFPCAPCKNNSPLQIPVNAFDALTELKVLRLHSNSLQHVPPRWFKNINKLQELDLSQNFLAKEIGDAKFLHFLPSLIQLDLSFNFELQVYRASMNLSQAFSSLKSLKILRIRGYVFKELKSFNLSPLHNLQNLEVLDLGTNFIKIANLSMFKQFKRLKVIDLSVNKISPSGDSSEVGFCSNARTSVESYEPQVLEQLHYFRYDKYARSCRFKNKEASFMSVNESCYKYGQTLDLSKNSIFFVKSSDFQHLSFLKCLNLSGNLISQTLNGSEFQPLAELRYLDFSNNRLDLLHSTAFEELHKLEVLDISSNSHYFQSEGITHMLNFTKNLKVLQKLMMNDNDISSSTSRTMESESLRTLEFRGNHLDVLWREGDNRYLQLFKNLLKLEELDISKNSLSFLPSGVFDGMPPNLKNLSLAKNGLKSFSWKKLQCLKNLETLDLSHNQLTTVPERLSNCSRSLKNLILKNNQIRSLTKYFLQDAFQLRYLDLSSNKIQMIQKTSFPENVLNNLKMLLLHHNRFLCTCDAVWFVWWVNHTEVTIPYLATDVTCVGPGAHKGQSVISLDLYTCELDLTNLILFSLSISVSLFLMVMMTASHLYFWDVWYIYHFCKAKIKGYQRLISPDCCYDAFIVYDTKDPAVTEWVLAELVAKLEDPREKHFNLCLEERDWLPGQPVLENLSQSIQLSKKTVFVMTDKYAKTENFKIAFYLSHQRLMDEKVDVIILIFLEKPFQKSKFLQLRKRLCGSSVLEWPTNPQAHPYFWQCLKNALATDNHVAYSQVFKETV
The experiment in a line: Isolated human pDC assay, ssRNA-driven IFN-α. It is filed as cell-based. As to conditions: fixed dose of MHV370. In short, it runs like this:
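pDCs were negatively enriched from PBMCs and resuspended in RPMI1640 with 10 ng/mL recombinant human IL-3. They were pre-treated 30 min with test compound or 0.25% v/v DMSO. Stimulation was 20 h at 37°C, 5% CO2 with ssRNA40 (10 μg/mL plus 25 μg/mL DOTAP) or ODN2216 (0.3 μM). IFN-α in supernatants was read by AlphaLisa; viability by CellTiter-Glo.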

The test system of assay [2] is TLR7/8. The experiment in a line: Human PBMC cytokine release, TLR7/8 agonists ssRNA or R848. It counts as cell-based. Conditions: human PBMCs, IL-6 as readout.
In assay [3] the target is T1, TLR7. The experiment in a line: Human whole blood assay, ssRNA-IFN-α. It counts as cell-based. In short, it runs like this: (§1)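 Fresh human blood or 129/Sv mouse blood was taken into citrate and diluted 1:1 with RPMI1640. It was pre-incubated 30 min at 37°C, 5% CO2 with increasing concentrations of test compound or 0.25% v/v DMSO (final). Blood was then stimulated with TLR agonists at doses from earlier work, or with R848 (3 μM), and cytokines were quantified. Viability was checked by ATPlite luminescence.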

Assay [4] deals with TLR4 (Mus musculus, UniProt Q9QUK6). The experiment in a line: Murine whole blood assay, TLR4 activation. It is filed as cell-based. As to conditions: up to 10 μM, data not shown, n = 4. In short, it runs like this: as §1
The target in assay [5] is T2, TLR7 (Mus musculus, UniProt P58681).
T2 sequence (P58681 27-1050): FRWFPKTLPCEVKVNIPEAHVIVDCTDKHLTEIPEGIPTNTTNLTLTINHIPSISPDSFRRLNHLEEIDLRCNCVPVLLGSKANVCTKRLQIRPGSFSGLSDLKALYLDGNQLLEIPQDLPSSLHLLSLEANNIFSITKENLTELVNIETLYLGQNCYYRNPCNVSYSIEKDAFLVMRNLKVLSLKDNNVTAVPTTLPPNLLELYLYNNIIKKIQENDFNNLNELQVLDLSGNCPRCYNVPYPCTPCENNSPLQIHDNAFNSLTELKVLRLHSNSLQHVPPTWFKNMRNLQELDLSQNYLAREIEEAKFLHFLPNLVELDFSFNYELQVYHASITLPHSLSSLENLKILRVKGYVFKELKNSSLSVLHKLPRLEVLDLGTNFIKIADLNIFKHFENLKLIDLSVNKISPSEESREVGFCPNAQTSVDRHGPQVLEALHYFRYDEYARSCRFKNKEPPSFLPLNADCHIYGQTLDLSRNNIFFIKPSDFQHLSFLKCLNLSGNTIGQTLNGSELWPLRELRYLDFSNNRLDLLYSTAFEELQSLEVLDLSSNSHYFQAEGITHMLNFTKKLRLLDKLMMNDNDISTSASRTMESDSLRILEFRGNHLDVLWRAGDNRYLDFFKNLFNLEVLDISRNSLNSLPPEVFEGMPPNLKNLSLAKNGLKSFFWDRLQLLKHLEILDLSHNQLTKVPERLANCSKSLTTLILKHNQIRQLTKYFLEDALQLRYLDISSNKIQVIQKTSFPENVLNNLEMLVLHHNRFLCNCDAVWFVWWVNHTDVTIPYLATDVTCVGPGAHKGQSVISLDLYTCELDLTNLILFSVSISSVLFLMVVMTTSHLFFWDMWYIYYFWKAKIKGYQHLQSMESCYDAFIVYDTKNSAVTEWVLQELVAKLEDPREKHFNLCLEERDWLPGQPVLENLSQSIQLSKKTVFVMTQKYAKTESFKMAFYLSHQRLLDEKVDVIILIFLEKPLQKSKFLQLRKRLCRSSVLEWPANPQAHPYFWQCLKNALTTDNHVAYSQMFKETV
The experiment in a line: Ex vivo PD marker CD69 on B cells vs MHV370 blood exposure in NZB/W F1 mice. In short, it runs like this:
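NZB/W F1 mice were dosed with test compound in food. Anticoagulated whole blood was diluted 1:1 in RPMI1640 and stimulated with 0.07 μg/mL R848 or medium at 37°C, 5% CO2. CD69 MFI on CD19+ B cells was read by flow cytometry. Drug concentration in whole blood was measured by LC-MS/MS.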

Sequence of TLR4 (Q9QUK6 26-835): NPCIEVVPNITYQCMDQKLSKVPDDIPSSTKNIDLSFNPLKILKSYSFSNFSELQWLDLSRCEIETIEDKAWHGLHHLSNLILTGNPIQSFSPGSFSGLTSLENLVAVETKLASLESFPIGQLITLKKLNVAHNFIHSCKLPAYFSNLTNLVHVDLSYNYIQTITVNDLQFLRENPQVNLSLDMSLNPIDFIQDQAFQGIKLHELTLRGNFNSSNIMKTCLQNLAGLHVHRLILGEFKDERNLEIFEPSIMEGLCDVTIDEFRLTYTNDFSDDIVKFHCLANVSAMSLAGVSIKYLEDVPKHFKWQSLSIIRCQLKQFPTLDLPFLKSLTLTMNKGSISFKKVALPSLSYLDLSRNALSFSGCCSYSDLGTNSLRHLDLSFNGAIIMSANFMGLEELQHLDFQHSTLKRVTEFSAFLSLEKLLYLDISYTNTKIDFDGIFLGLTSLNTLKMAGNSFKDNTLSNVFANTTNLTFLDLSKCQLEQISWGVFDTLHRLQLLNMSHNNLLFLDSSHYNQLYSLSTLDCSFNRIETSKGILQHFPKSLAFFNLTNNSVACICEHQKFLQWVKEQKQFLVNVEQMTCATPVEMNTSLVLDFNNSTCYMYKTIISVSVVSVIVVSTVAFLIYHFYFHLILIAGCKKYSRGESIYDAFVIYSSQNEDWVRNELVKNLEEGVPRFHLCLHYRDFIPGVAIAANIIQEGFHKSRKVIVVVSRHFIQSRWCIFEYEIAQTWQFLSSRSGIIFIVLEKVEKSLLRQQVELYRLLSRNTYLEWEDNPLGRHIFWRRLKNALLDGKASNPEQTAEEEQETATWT
Sequence of TLR4 (Q9JHF9 19-160 partner): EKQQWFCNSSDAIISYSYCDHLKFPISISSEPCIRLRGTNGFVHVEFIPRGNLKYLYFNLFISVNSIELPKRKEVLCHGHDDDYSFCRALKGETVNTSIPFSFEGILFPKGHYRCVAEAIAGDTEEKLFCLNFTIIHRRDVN

As to `Cc1cc(N2CCc3c(c(C)nn3CC34CCC(NC(=O)[C@@H]5COCCN5)(CC3)CC4)C2)c2cnn(C)c2n1` [MHV370, (S)-N-(4-((5-(1,6-dimethyl-1H-pyrazolo[3,4-b]pyridin-4-yl)-3-methyl-4,5,6,7-tetrahydro-1H-pyrazolo[4,3-c]pyridin-1-yl)methyl)bicyclo[2.2.2]octan-1-yl)morpholine-3-carboxamide], in assay [1], the “ssRNA-driven IFN-α responses from pDCs” value was “blocked”. The “mode of antagonism (Schild analysis)” value in assay [2] was “competitive and reversible antagonist”. Also, the half-maximal inhibitory concentration (IC50) (commonly the concentration that gives 50% inhibition) in assay [3] amounted to 8.4 ± 1 nM; in assay [5] it was 35 nM. Also, the “functional inhibition of TLR4” value in assay [4] was “did not show functional inhibition”.

Source of the values: article PMC10213863 (Cell Reports Medicine, 2023).
